In ChEMBL document CHEMBL1132384, “Design, synthesis, and evaluation of chromen-2-ones as potent and selective human dopamine D4 antagonists” (J Med Chem, 1999):
The source made the active and inactive calls. The calls are words filed in the database; no cut-off is given here.

What was measured:
D(4) dopamine receptor = target: T1, D(4) dopamine receptor (Homo sapiens, UniProt P21917); test: Binding affinity using [3H]spiperone displacement from cloned human Dopamine receptor D4.2 expressed in CHO-K1 cells; type: cell-based
T1 sequence (P21917 whole entry): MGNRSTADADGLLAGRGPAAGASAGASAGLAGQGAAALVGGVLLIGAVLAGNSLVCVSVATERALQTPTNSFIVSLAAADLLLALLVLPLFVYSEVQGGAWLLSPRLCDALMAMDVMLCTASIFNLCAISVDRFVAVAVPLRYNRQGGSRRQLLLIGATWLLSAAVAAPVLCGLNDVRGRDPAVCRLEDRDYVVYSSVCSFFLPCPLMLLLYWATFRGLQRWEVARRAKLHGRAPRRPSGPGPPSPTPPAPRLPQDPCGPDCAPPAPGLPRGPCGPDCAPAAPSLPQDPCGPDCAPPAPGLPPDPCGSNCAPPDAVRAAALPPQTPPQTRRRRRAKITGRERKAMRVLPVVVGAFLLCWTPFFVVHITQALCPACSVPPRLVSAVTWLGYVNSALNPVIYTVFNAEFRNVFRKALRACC

[1] = target: Dopamine D2 receptor (Homo sapiens); test: Binding affinity using [3H]spiperone against cloned human Dopamine receptor D2L expressed in CHO-K1 cells
[2] = target: T2, D(4) dopamine receptor (Homo sapiens) (UniProt P21917); test: Compound was tested for the inhibition of [3H]thymidine uptake in CHO p-5 cells transfected with human Dopamine receptor D4.2; type: functional, cell-based
T2 sequence (whole entry): T1 sequence (P21917 whole entry)
How it was run: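 Antagonism of quinpirole (full agonist) stimulated mitogenesis in CHO cells expressing human D4.2. After 18 h, [3H]thymidine 0.25 μCi/well for 2 h, trypsin 1 h, then filtered and counted. Intrinsic activity taken relative to quinpirole; IC50 derived.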

[3] = target: T3, 5-hydroxytryptamine receptor 1A (Mus musculus, UniProt Q64264); test: Compound was tested for binding affinity using [3H]8-OH-DPAT against 5-hydroxytryptamine 1A receptor
T3 sequence (Q64264 whole entry): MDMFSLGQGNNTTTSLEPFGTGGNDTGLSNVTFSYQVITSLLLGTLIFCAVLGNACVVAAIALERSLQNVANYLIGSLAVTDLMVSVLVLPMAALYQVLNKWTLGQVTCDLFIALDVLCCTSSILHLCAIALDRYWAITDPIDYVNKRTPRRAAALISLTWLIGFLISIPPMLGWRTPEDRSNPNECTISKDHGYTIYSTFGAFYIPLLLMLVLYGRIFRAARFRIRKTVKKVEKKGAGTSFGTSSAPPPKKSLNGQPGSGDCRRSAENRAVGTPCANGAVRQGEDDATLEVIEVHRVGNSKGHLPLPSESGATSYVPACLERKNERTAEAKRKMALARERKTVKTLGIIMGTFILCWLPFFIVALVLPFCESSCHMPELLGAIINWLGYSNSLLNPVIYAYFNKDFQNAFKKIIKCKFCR

[4] = target: 5-hydroxytryptamine receptor 2A (Bos taurus, UniProt Q75Z89); test: Compound was tested for binding affinity using [3H]ketanserin against 5-hydroxytryptamine 2 receptor
Sequence of 5-hydroxytryptamine receptor 2A (Q75Z89 whole entry): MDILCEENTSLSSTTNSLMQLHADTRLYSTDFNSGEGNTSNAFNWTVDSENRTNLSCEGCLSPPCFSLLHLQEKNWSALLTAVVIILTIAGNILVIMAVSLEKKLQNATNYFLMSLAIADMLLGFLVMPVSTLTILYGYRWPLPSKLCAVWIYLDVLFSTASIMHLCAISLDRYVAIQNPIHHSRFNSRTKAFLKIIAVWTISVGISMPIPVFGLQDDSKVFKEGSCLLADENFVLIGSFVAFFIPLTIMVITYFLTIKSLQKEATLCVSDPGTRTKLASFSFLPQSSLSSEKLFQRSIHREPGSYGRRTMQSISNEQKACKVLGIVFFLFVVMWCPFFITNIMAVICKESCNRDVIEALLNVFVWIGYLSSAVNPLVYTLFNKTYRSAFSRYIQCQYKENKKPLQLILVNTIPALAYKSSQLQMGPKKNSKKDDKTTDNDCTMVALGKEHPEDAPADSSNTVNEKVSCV

D(3) dopamine receptor = D(3) dopamine receptor (Homo sapiens, UniProt P35462); test: Compound was tested for binding affinity using [3H]spiperone against cloned human Dopamine receptor D3 expressed in CHO-K1 cells; type: cell-based
Sequence of D(3) dopamine receptor (P35462 whole entry): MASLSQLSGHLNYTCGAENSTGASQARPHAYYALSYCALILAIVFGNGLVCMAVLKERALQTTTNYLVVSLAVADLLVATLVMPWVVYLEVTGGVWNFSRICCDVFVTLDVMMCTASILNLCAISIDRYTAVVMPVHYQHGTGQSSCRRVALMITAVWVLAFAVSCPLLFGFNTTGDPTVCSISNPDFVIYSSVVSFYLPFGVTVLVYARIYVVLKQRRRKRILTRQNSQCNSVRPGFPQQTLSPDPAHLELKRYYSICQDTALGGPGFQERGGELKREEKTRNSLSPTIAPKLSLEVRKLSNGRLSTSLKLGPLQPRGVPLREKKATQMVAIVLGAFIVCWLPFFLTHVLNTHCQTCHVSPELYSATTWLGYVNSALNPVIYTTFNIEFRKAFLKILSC
How it was run: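 Cloned human receptors expressed in CHO-K1 cells, displacement of [3H]spiperone; Ki from six concentrations run in triplicate, nonlinear regression.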

Mus musculus = test: Behavioral effect expressed as reversal of prepulse inhibition of acoustic startle in mice, ip; active at 30 mg/kg; type: functional, organism-based; parameters: dose 30 mg/kg
How it was run: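 Vehicle or test compound given ip 15 min before sc saline or apomorphine (0.25 mg/kg); 30-min session of 90 trials after 5-min 70 dB white-noise acclimation, prepulses 2–16 dB over background (20 ms), startle pulses 40 ms. %PPI from 16-dB prepulse; t-test; minimal effective dose reported.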

Rattus norvegicus [5] = test: Behavioral effect expressed as catalepsy test in rats, po; NA=Not active; type: functional, organism-based
How it was run: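 Rats dosed orally; front paws placed on an elevated bar, time (s) paws stayed on bar recorded over three consecutive 1-min trials, retested 2 h postdose. Value is mean response time for third trial.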

Rattus norvegicus [6] = test: Behavioral effect expressed as inhibition of spontaneous motor activity in rats, ip; NA=Not active; type: functional, organism-based
Rattus norvegicus [7] = test: Behavioral effect expressed as inhibition of amphetamine-stimulated locomotor activity in rats, ip; type: functional
Rattus norvegicus [8] = test: Compound was tested for the levels of hippocampal dopamine synthesis in rat after a dosage of 10 mg/kg intraperitoneally and expressed as % of control animals; type: functional, Hippocampus; settings: route intraperitoneal
Rattus norvegicus [9] = test: Compound was tested for the levels of striatal dopamine synthesis in rat after a dosage of 10 mg/kg intraperitoneally and expressed as % of control animals; type: functional; settings: route intraperitoneal
[10] = target: T2, D(4) dopamine receptor (Homo sapiens); test: Ratio of receptor binding towards D2 to D4 receptor
How it was run: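 Ki from [3H]spiperone displacement at cloned human D2L and D4.2 receptors expressed in CHO-K1 cells. Six concentrations run in triplicate, fitted by nonlinear regression. Ratio taken as D2L Ki over D4.2 Ki.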

[11] = target: T2, D(4) dopamine receptor (Homo sapiens); test: Compound was tested for the inhibition of [3H]-thymidine uptake in CHO p-5 cells transfected with Dopamine receptor D4.2; type: functional, cell-based
Rattus norvegicus [12] = test: Compound was tested for the levels of hippocampal dopamine synthesis in rat after a dosage of 10 mg/kg intraperitoneally and expressed as % of control; type: functional, Hippocampus; settings: route intraperitoneal
How it was run: (§1)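 Rats given drug 10 mg/kg ip 60 min before and NSD 1015 (decarboxylase inhibitor) 30 min before decapitation; striatal and hippocampal DOPA by HPLC with electrochemical detection, as percentage increase over control; mean of 4 animals.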

Rattus norvegicus [13] = test: Compound was tested for the levels of striatal dopamine synthesis in rat after a dosage of 10 mg/kg intraperitoneally and expressed as % of control; type: functional; settings: route intraperitoneal; how it was run: as §1

| Compound | Ki (D(4) dopamine receptor) [nM] | Ki [1] [µM] | other results |
| --- | --- | --- | --- |
| CCN(CCNCc1ccc2ccc(=O)oc2c1)c1ccccc1 | 2660 | – | – |
| O=c1ccc2ccc(CN3CCN(c4ccccc4)CC3)cc2o1 | 27 | 5.3 | – |
| Cc1ccccc1N1CCN(Cc2ccc3ccc(=O)oc3c2)CC1 | 16 | 1.94 | – |
| CC(C)(C)c1ccc(N2CCN(Cc3ccc4ccc(=O)oc4c3)CC2)cc1 | 227 | – | – |
| O=c1ccc2ccc(CN3CCC(c4ccccc4)CC3)cc2o1 | 19 | – | – |
| O=c1ccc2ccc(CN3CCN(c4ccc(F)cc4)CC3)cc2o1 | 59 | – | – |
| Cc1ccc(NCCNCc2ccc3ccc(=O)oc3c2)cc1 | – | – | Intrinsic activity [2]: 0% |
| COc1ccc(N2CCN(Cc3ccc4ccc(=O)oc4c3)CC2)cc1 | 75 | – | – |
| O=c1ccc2ccc(CNCCNc3ccccc3)cc2o1 | – | – | Ki [3]: 3.71 µM; Ki [4]: > 4.35 µM; Ki (D(3) dopamine receptor): 424 nM; Intrinsic activity [2]: 0%; Behavioral effect (Mus musculus): Active; Control (Rattus norvegicus [5]): inactive; Control (Rattus norvegicus [6]): inactive; ED50 (Rattus norvegicus [7]): 3 mg/kg; Control (Rattus norvegicus [8]): 32%; Control (Rattus norvegicus [9]): 20% |
| Cc1ccc(N2CCN(Cc3ccc4ccc(=O)oc4c3)CC2)cc1C | 14 | 0.433 | – |
| Cc1ccc(N2CCN(Cc3ccc4ccc(=O)oc4c3)CC2)cc1Cl | 6.9 | 5.882 | Ratio [10]: 852; Intrinsic activity [2]: 0%; Control (Rattus norvegicus [8]): 27%; Control (Rattus norvegicus [9]): 19% |
| O=c1ccc2ccc(CN3CC=C(c4ccccc4)CC3)cc2o1 | 4.4 | 0.121 | – |
| Cc1ccc(N2CCN(Cc3ccc4oc(=O)ccc4c3)CC2)cc1 | 11 | 5.836 | Intrinsic activity [11]: 0%; Control (Rattus norvegicus [12]): -16%; Control (Rattus norvegicus [13]): 22% |
| Cc1cccc(N2CCN(Cc3ccc4oc(=O)ccc4c3)CC2)c1 | 74 | – | – |
| CCN(CCNc1ccccc1)Cc1ccc2ccc(=O)oc2c1 | 410 | – | – |
| Cc1cccc(N2CCN(Cc3ccc4ccc(=O)oc4c3)CC2)c1 | 32 | 4.4 | – |
| O=c1ccc2ccc(CN3CCN(c4ccc(Cl)cc4)CC3)cc2o1 | 93 | – | – |
